From ChEMBL document CHEMBL3272115, “Synthesis and microbiological activities of beta-(1-chloro-2-naphthyl) alanine and beta-(1-bromo-2-naphthyl) alanine” (1976)
≈ marks a conversion by molar mass, not a printed value. Calls of active or inactive are those of the source. The rule behind the calls is not given here.

How the values were obtained:
[1] = Antimicrobial activity against Leuconostoc dextranicum ATCC 8086 after 18 hrs by spectrophotometry; format: functional, Leuconostoc mesenteroides subsp. dextranicum; conditions: Leuconostoc mesenteroides, ATCC 8086, 18 h
Summary of the method: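 Basal lactic-acid-bacteria medium with 0.2 µg/ml calcium pantothenate and 0.02 µg/ml pantethine; Phe and Tyr omitted, Trp at 3 µg/ml; phosphate raised fourfold and 100 µg/ml glutamine added. Aqueous stock (1 mg/ml) serially diluted, up to 200 µg/ml. Incubated at 30° for 18 h. Turbidity read at 625 nm against an uninoculated blank. MIC from at least six repeats.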

Escherichia coli = assay: Antimicrobial activity against Escherichia coli ATCC 9723 after 16 hrs by spectrophotometry; format: functional; conditions: ATCC 9723, 16 h
Summary of the method: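 Stock of 10 mg in 10 ml sterile water (slight warming), serially diluted into autoclaved medium tubes, tested up to 200 µg/ml. Incubated at 37° for 16 h after inoculation. Turbidity read at 625 nm against an uninoculated medium blank. MIC taken as the minimum inhibitory concentration, with controls and at least six repeat assays.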

[2] = tested on: Lactiplantibacillus plantarum; assay: Antimicrobial activity against Lactobacillus plantarum ATCC 8014 after 18 hrs by spectrophotometry in presence of 40 ug/ml each of phenylalanine,tyrosine and tryptophan; format: functional
[3] = tested on: Leuconostoc mesenteroides subsp. dextranicum; assay: (§1) Antimicrobial activity against Leuconostoc dextranicum ATCC 8086 after 18 hrs by spectrophotometry in presence of 40 ug/ml each of phenylalanine,tyrosine and tryptophan; format: functional
[4] = tested on: Lactiplantibacillus plantarum; assay: Antimicrobial activity against Lactobacillus plantarum ATCC 8014 after 18 hrs by spectrophotometry; format: functional; conditions: ATCC 8014, 18 h
Summary of the method: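 Basal lactic-acid-bacteria medium with 0.2 µg/ml calcium pantothenate and 0.02 µg/ml pantethine; phenylalanine and tyrosine omitted, and tryptophan lowered to 3 µg/ml; for this strain, Phe and Tyr at 1 µg/ml. Aqueous stock (1 mg/ml) serially diluted, up to 200 µg/ml. Incubated at 30° for 18 h. Absorbance read at 625 nm versus an uninoculated blank. MIC from at least six repeats.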

[5] = as §1; format: functional, Leuconostoc mesenteroides subsp. dextranicum; conditions: Leuconostoc mesenteroides, ATCC 8086, 18 h

Row | MIC [1] [µg/mL] | MIC (Escherichia coli) [µg/mL] | MIC [3] | MIC [5] [µg/mL] | SMILES | MIC [2] | MIC [4] [µg/mL] | MIC ([2]; ATCC 8014, 18 h) [µg/mL]
1 | 20 (≈ 80.1 µM) | > 200 | Active |  | NC(Cc1ccc2ccccc2c1Cl)C(=O)O (racemic) | Active | 20 (≈ 80.1 µM) | 
2 | 200 (≈ 929 µM) | > 200 | Active |  | NC(Cc1cccc2ccccc12)C(=O)O (stereo not drawn) | Active | 200 (≈ 929 µM) | 
3 | 200 (≈ 680 µM) | 200 (≈ 680 µM) | Active |  | NC(Cc1ccc2ccccc2c1Br)C(=O)O (racemic) | Active | 200 (≈ 680 µM) | 
4 | 6 (≈ 27.8 µM) | 2 (≈ 9.27 µM) |  | 200 | NC(Cc1ccc(O)cc1Cl)C(=O)O (stereo not drawn) |  | 0.6 (≈ 2.78 µM) | 200
5 | > 200 | > 200 |  |  | NC(Cc1ccc2ccccc2c1)C(=O)O (stereo not drawn) |  | > 200 | 
